Reference: ChEMBL document CHEMBL2321672, “Discovery of biphenylacetamide-derived inhibitors of BACE1 using de novo structure-based molecular design” (J Med Chem, 2013)
Active and inactive are the calls of the source. The calls are words filed in the database; no cut-off is given here.

Key:
[1] = biological target: T1, Beta-secretase 1 (Homo sapiens, UniProt P56817); test: Inhibition of recombinant BACE1 (unknown origin) using FAM-SEVNLDAEFK-TAMRA as substrate incubated for 30 mins prior to substrate addition by fluorimetric analysis
[2] = Cytotoxicity against HEK293 cells assessed as cell viability at 100 uM after 24 hrs by MTT assay relative to control; assay type: cell-based; conditions: human, read-out: Activity
How it was run: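 MTT viability read-out on mammalian cells after 24-hour exposure to 100 µM compound; viable cells expressed as percentage remaining relative to control; mean ± SEM, n ≥ 3.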

[3] = biological target: T1, Beta-secretase 1; test: Inhibition of recombinant BACE1 (unknown origin) using FAM-SEVNLDAEFK-TAMRA as substrate at 100 uM incubated for 30 mins prior to substrate addition by fluorimetric analysis relative to control
[4] = biological target: T2, Beta-secretase 2 (Homo sapiens, UniProt Q9Y5Z0); test: Inhibition of recombinant BACE2 (unknown origin) using FAM-SEVNLDAEFK-TAMRA as substrate incubated for 30 mins prior to substrate addition by fluorimetric analysis
T2 sequence (Q9Y5Z0 whole entry): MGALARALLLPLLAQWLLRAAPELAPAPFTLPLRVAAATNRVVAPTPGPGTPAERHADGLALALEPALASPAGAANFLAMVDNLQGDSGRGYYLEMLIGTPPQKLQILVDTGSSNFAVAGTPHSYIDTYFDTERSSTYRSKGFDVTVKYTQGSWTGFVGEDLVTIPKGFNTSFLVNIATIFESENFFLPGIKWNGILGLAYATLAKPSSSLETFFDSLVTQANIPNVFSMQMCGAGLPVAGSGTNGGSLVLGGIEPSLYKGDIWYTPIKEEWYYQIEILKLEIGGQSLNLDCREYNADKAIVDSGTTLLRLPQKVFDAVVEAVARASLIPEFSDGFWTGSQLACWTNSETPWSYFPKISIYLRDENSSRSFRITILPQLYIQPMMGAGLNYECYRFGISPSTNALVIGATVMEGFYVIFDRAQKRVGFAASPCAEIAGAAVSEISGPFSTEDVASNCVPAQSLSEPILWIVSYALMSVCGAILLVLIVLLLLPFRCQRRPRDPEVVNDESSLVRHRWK

[5] = species: Homo sapiens; test: Selectivity ratio of IC50 for recombinant BACE2 (unknown origin) to IC50 of recombinant BACE1 (unknown origin)
[6] = biological target: T1, Beta-secretase 1; test: Inhibition of BACE1 (unknown origin) -mediated sAP-APP production expressed in HEK293 cells coexpressing N-terminal […] APP at 100 uM after 24 hrs by spectrophotometric analysis; assay type: cell-based
How it was run: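 HEK 293 cells stably expressing BACE1 plus wild-type human APP carrying an N-terminal alkaline phosphatase tag (AP-APP) were incubated with compound. Release of sAP-APP into conditioned media was quantified as alkaline phosphatase activity and expressed as percentage of the matched control.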

[7] = test system: HEK293; test: Effect on sAPPalpha level in HEK293 cells coexpressing N-terminal […] APP at 100 uM after 24 hrs by Western blotting analysis; assay type: functional
How it was run: (§1)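 HEK 293 cells over-expressing BACE1 were exposed to compound at 100 µM for 24 hours. Conditioned media were western blotted for sAPPα and sAPPβ, with sAPPβ detected by antibody 1A9. Levels were compared with control.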

[8] = biological target: T1, Beta-secretase 1; test: Inhibition of BACE1 (unknown origin) expressed in HEK293 cells coexpressing N-terminal […] APP assessed as decrease in sAPPbeta level at 100 uM after 24 hrs by Western blotting analysis; assay type: cell-based; how it was run: as §1

T1 sequence (P56817 whole entry): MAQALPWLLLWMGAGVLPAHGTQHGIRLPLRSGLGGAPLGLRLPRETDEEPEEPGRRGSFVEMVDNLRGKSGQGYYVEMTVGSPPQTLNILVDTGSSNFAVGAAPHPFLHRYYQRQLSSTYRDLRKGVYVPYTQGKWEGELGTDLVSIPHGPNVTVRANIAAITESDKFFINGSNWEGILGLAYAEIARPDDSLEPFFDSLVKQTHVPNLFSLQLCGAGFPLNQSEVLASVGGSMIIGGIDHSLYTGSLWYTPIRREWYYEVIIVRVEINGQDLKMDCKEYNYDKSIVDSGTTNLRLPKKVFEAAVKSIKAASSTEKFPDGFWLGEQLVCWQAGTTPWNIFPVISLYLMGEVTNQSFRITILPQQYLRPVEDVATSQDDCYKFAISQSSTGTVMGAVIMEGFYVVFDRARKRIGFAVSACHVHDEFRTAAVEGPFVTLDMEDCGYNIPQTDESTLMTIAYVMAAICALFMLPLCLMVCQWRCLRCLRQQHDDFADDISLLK

| SMILES | IC50 ([1]; read-out: IC50) [µM] | viability at 24 h, 100 µM [2] [%] | inhibition [3] | IC50 [4] [µM] | Ratio IC50 [5] | other results |
| --- | --- | --- | --- | --- | --- | --- |
| NCc1ccc(CNC(=O)C(Cc2ccccc2)c2ccc(-c3ccccc3)cc2)cc1 (stereo unspecified) | 26.9 | 15 | 102% | 21 | – | – |
| CC(C)C(C(=O)NCc1ccc(CN)cc1)c1ccc(-c2ccccc2)cc1 (stereo unspecified) | 33.5 | 50 | 66.1% | 100 | 2 | – |
| NCc1ccc(CNC(=O)Cc2ccc(-c3cc(C(F)(F)F)cc(C(F)(F)F)c3)cc2)cc1 | 63.9 | 8 | 80.6% | 33.2 | – | – |
| O=C(Cc1ccc(-c2cccc(C(F)(F)F)c2)cc1)NCc1ccccc1 | – | 27 | – | – | – | IC50 [1]: Not Active |
| NCc1ccc(CNC(=O)Cc2ccc(-c3ccc(O)cc3)cc2)cc1 | > 100 | – | 41.3% | – | – | – |
| O=C(Cc1ccc(-c2c(F)c(F)c(F)c(F)c2F)cc1)NCc1ccccc1 | – | 61 | – | – | – | IC50 [1]: Not Active |
| COc1ccc(CNC(=O)Cc2ccc(-c3ccccc3)cc2)cc1 | – | 82 | inactive | – | – | inhibition [1]: inactive |
| O=C(Cc1ccc(-c2cc(C(F)(F)F)cc(C(F)(F)F)c2)cc1)NCc1ccccc1 | – | 76 | – | – | – | IC50 [1]: Not Active |
| C[C@@H](C(=O)NCc1ccc(CN)cc1)c1ccc(-c2ccccc2)c(F)c1 | 85.7 | 18 | 55.5% | 194 | 2 | – |
| NCc1ccc(CNC(=O)Cc2ccc(-c3c(F)c(F)c(F)c(F)c3F)cc2)cc1 | 101 | 68 | 51.8% | 246 | 2 | inhibition [6]: 39.4%; Activity ([7]; Homo sapiens): inactive; inhibition [8]: Active |
| O=C(Cc1ccc(-c2ccccc2)cc1)NCc1ccc(CN2CCCC2)cc1 | > 100 | 24 | 24.4% | – | – | – |
| NCc1ccc(CNC(=O)Cc2ccc(-c3cccc(C(F)(F)F)c3)cc2)cc1 | 58.9 | 46 | 60.7% | 319 | 2 | – |
| COc1ccc(NC(=O)Cc2ccc(-c3ccccc3)cc2)cc1 | – | – | inactive | – | – | – |
| NCc1ccc(CNC(=O)Cc2ccc(-c3ccccc3)cc2O)cc1 | > 100 | 18 | 42.5% | – | – | – |
| CC[N+](CC)(CC)Cc1ccc(CNC(=O)Cc2ccc(-c3ccccc3)cc2)cc1 | > 100 | 40 | 44.1% | – | – | – |
| CCN(CC)Cc1ccc(CNC(=O)Cc2ccc(-c3ccccc3)cc2)cc1 | > 100 | 38 | 34.4% | – | – | – |
| NCc1ccc(CNC(=O)Cc2ccc(-c3ccccc3)cc2)cc1 | 323 | 42 | 35.6% | > 1000 | 2 | – |
| O=C(Cc1ccc(-c2ccccc2)cc1)NCc1ccccc1 | – | 93 | 15.2% | – | – | inhibition [1]: inactive |
| NCc1ccc(CNC(=O)Cc2ccc(-c3ccccc3)c(O)c2)cc1 | > 100 | 50 | 28.1% | – | – | – |
| O=C(Cc1ccc(-c2ccccc2)cc1)NCCc1c[nH]c2ccccc12 | – | – | inactive | – | – | – |
| O=C(Cc1ccc(-c2ccccc2)cc1)NCc1ccc(CN2Cc3ccccc3C2)cc1 | 63.3 | 80 | 70.1% | > 1000 | 2 | inhibition [6]: 21.7%; Activity [7]: 10%; inhibition [8]: 33% |
| O=C(Cc1ccc(-c2ccccc2)cc1)Nc1ccc(Br)cc1 | – | – | inactive | – | – | – |
| CC(C(=O)NCc1ccc(CN)cc1)c1ccc(-c2ccccc2)c(F)c1 (stereo unspecified) | 77.1 | 11 | 51.7% | 207 | 2 | – |
